Measured values: ChEMBL document CHEMBL1156597, “Structure-activity relationship of kahalalide F synthetic analogues” (J Med Chem, 2008)

Columns and labels:
[1] = system: DU-145; test: Cytotoxicity against human DU145 cells after 48 hrs by SRB assay; assay type: functional, cell-based; conditions: Homo sapiens, DU-145, 48 h; for GI50: read-out: GI50; for CC50: read-out: LC50 (the source's name)
In short: (§1)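 Cells grown in RPMI 1640 with 10% FBS and penicillin/streptomycin at 37 °C and 5% CO₂, trypsinized, then seeded at 5 × 10³/well. After 18 h drug-free attachment, samples in DMSO/EtOH/PBS (0.5:0.5:99) were added for 48 h continuous exposure. Cells were fixed with cold TCA (1 h, 4 °C) and stained with SRB (10 min). Tris-solubilized stain read at 490 nm. Triplicate wells, mean ± SD; GI₅₀ derived.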

[2] = system: LNCaP; test: Cytotoxicity against human LNcaP cells after 48 hrs by SRB assay; assay type: functional; conditions: for CC50: read-out: LC50 (the source's name); in short: as §1
[3] = Cytotoxicity against human IGROV cells after 48 hrs by SRB assay; assay type: functional; conditions: for CC50: read-out: LC50 (the source's name); in short: as §1
[4] = Cytotoxicity against human IGROV-ET cells after 48 hrs by SRB assay; assay type: functional; conditions: for CC50: read-out: LC50 (the source's name); in short: as §1
[5] = system: SK-BR-3; test: Cytotoxicity against human SKBR3 cells after 48 hrs by SRB assay; assay type: functional; conditions: SK-BR-3, 48 h; for GI50: read-out: GI50; for CC50: read-out: LC50 (the source's name); in short: as §1
[6] = system: SK-MEL-28; test: Cytotoxicity against human SK-MEL-28 cells after 48 hrs by SRB assay; assay type: functional, cell-based; conditions: Homo sapiens, SK-MEL-28, 48 h; for GI50: read-out: GI50; for CC50: read-out: LC50 (the source's name); in short: as §1
[7] = system: A549; test: Cytotoxicity against human A549 cells after 48 hrs by SRB assay; assay type: functional, cell-based; conditions: Homo sapiens, A549, 48 h; for GI50: read-out: GI50; in short: as §1
[8] = system: K562; test: Cytotoxicity against human K562 cells after 48 hrs by SRB assay; assay type: functional; conditions: K562, 48 h; for CC50: read-out: LC50 (the source's name); in short: as §1
[9] = system: PANC-1; test: Cytotoxicity against human PANC1 cells after 48 hrs by SRB assay; assay type: functional; conditions: PANC-1, 48 h; for CC50: read-out: LC50 (the source's name); in short: as §1
[10] = system: HT-29; test: Cytotoxicity against human HT29 cells after 48 hrs by SRB assay; assay type: functional, cell-based; conditions: Homo sapiens, HT-29, 48 h; for CC50: read-out: LC50 (the source's name); in short: as §1
[11] = system: LoVo; test: Cytotoxicity against human LoVo cells after 48 hrs by SRB assay; assay type: functional; conditions: for CC50: read-out: LC50 (the source's name)
[12] = system: LoVo; test: Cytotoxicity against human doxorubicin resistant LoVo cells after 48 hrs by SRB assay; assay type: functional; conditions: for CC50: read-out: LC50 (the source's name); in short: as §1
[13] = system: HeLa; test: Cytotoxicity against human HeLa cells after 48 hrs by SRB assay; assay type: functional; conditions: for CC50: read-out: LC50 (the source's name); in short: as §1
[14] = Cytotoxicity against human HeLa-APL cells after 48 hrs by SRB assay; assay type: functional; in short: as §1

C/C=C1\NC(=O)[C@H](Cc2ccccc2)NC(=O)[C@@H](C(C)C)NC(=O)[C@@H]([C@H](C)CC)NC(=O)[C@H](NC(=O)[C@H](NC(=O)[C@H](CCCCN)NC(=O)[C@H]2CCCN2C(=O)[C@H](NC(=O)[C@@H](NC(=O)[C@@H](NC(=O)[C@H](NC(=O)CCCC(C)C)C(C)C)[C@@H](C)O)C(C)C)C(C)C)[C@H](C)CC)[C@H](C)OC(=O)[C@H](C(C)C)NC1=O
TGI [1]: 2440 nM
GI50 [1]: 1290 nM
CC50 [1]: 3170 nM
GI50 [2]: 1330 nM
TGI [2]: 1150 nM
CC50 [2]: 985 nM
GI50 [3]: 568 nM
GI50 ([3]; read-out: GI50): 562 nM
CC50 [3]: 5720 nM
GI50 [4]: 619 nM
GI50 ([4]; read-out: GI50): 645 nM
CC50 [4]: 587 nM
TGI [5]: 366 nM
GI50 [5]: 385 nM
CC50 [5]: 351 nM
TGI [6]: 1270 nM
GI50 [6]: 1470 nM
CC50 [6]: 1370 nM
LC50 [7]: 1340 nM
TGI [7]: 1390 nM
GI50 [7]: 1440 nM
GI50 [8]: 9350 nM
TGI [8]: 14700 nM
CC50 [8]: 4770 nM
GI50 [9]: 5110 nM
TGI [9]: 4550 nM
CC50 [9]: 2210 nM
GI50 [10]: 521 nM
TGI [10]: 422 nM
CC50 [10]: 340 nM
GI50 [11]: 426 nM
TGI [11]: 379 nM
CC50 [11]: 337 nM
GI50 [12]: 301 nM
TGI [12]: 280 nM
CC50 [12]: 36.6 nM
GI50 [13]: 910 nM
TGI [13]: 776 nM
CC50 [13]: 883 nM
GI50 [14]: 512 nM
LC50 (concentration giving 50% net cell kill) [14]: 757 nM
TGI [14]: 664 nM

C/C=C1\NC(=O)[C@H](Cc2ccccc2)NC(=O)[C@@H](C(C)C)NC(=O)[C@@H]([C@H](C)CC)NC(=O)[C@H](NC(=O)[C@H](NC(=O)[C@H](CCCNC(=O)C(F)(F)F)NC(=O)[C@H]2CCCN2C(=O)[C@H](NC(=O)[C@@H](NC(=O)[C@@H](NC(=O)[C@H](NC(=O)CC[C@@H](C)CC)C(C)C)[C@@H](C)O)C(C)C)C(C)C)[C@H](C)CC)[C@H](C)OC(=O)[C@H](C(C)C)NC1=O
TGI [1]: 1100 nM
GI50 [1]: 1330 nM
CC50 [1]: 898 nM
GI50 [2]: 1460 nM
TGI [2]: 1990 nM
CC50 [2]: 1410 nM
GI50 [3]: 276 nM
GI50 ([3]; read-out: GI50): 305 nM
CC50 [3]: 87.5 nM
GI50 [4]: 508 nM
GI50 ([4]; read-out: GI50): 489 nM
CC50 [4]: 528 nM
TGI [5]: 190 nM
GI50 [5]: 112 nM
CC50 [5]: 320 nM
TGI [6]: 1540 nM
GI50 [6]: 1910 nM
CC50 [6]: 1220 nM
LC50 [7]: 1200 nM
TGI [7]: 1170 nM
GI50 [7]: 1140 nM
CC50 [8]: 1810 nM
CC50 [9]: 1660 nM
GI50 [10]: 266 nM
TGI [10]: 301 nM
CC50 [10]: 342 nM
GI50 [11]: 311 nM
TGI [11]: 296 nM
CC50 [11]: 282 nM
GI50 [12]: 276 nM
TGI [12]: 282 nM
CC50 [12]: 287 nM
GI50 [13]: 502 nM
TGI [13]: 463 nM
CC50 [13]: 525 nM
GI50 [14]: 1210 nM
LC50 (concentration giving 50% net cell kill) [14]: 789 nM
TGI [14]: 963 nM

C/C=C1\NC(=O)[C@H](Cc2ccccc2)NC(=O)[C@@H](C(C)C)NC(=O)[C@@H]([C@H](C)CC)NC(=O)[C@H](NC(=O)[C@H](NC(=O)[C@H](CCCNC(=O)C(F)(F)F)NC(=O)[C@H]2CCCN2C(=O)[C@H](NC(=O)[C@@H](NC(=O)[C@@H](NC(=O)[C@H](NC(=O)CC[C@@H](C)CC)C(C)C)[C@@H](C)OC(=O)C(F)(F)F)C(C)C)C(C)C)[C@H](C)CC)[C@H](C)OC(=O)[C@H](C(C)C)NC1=O
TGI [1]: 1170 nM
GI50 [1]: 1460 nM
CC50 [1]: 931 nM
GI50 [2]: 1140 nM
TGI [2]: 1720 nM
CC50 [2]: 1330 nM
GI50 [3]: 397 nM
GI50 ([3]; read-out: GI50): 373 nM
CC50 [3]: 281 nM
GI50 [4]: 911 nM
GI50 ([4]; read-out: GI50): 770 nM
CC50 [4]: 2480 nM
TGI [5]: 322 nM
GI50 [5]: 331 nM
CC50 [5]: 313 nM
CC50 [6]: 1140 nM
LC50 [7]: 1180 nM
TGI [7]: 1200 nM
GI50 [7]: 1230 nM
CC50 [8]: 1710 nM
CC50 [9]: 1570 nM
GI50 [10]: 329 nM
TGI [10]: 355 nM
CC50 [10]: 381 nM
GI50 [11]: 276 nM
TGI [11]: 284 nM
CC50 [11]: 294 nM
GI50 [12]: 363 nM
TGI [12]: 396 nM
CC50 [12]: 1130 nM
GI50 [13]: 656 nM
TGI [13]: 597 nM
CC50 [13]: 543 nM
GI50 [14]: 849 nM
LC50 (concentration giving 50% net cell kill) [14]: 679 nM
TGI [14]: 778 nM
